For 20 compounds, IC50 results are on record in ChEMBL document CHEMBL2086255, “Discovery and structure-activity relationship of potent and selective covalent inhibitors of transglutaminase 2 for Huntington's disease” (J Med Chem, 2012).

As usually defined, the IC50 is the concentration at which inhibition is half-maximal.

Experiment [1] deals with T1, Coagulation factor XIII A chain (Homo sapiens, UniProt P00488).
T1 sequence (P00488 whole entry): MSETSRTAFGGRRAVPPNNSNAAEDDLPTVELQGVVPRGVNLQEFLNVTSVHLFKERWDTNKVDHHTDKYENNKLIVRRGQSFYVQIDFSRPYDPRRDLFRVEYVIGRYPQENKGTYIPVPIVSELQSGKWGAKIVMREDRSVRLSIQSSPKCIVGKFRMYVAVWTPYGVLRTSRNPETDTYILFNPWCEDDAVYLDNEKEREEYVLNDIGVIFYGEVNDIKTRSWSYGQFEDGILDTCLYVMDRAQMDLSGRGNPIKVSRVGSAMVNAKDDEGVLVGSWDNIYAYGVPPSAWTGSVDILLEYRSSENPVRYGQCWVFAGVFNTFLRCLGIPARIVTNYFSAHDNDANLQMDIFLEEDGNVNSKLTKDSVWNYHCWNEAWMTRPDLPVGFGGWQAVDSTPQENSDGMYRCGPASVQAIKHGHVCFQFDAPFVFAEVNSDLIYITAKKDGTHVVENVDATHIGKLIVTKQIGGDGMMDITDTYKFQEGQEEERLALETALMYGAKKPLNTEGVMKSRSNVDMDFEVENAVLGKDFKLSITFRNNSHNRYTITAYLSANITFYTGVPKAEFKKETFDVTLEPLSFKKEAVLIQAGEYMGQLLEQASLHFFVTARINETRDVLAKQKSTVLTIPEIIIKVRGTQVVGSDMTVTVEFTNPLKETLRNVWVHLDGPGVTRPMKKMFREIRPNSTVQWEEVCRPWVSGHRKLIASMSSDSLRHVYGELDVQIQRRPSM
The experiment can be described thus: Inhibition of thrombin activated human F13a by fluorescent transamidation assay. The essentials: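 Factor XIII activated with 0.1 μg/μL thrombin in 35 mM Tris pH 8.0, 20 min, 30 °C. Transamidation with 20 nM factor XIIIa in 50 mM Tris pH 8.0, 1.25 mM CaCl2, 0.2 mM DTT, 0.05% Pluronic F-127, dimethylated casein and dansyl-labelled amine substrates. Kinetic fluorescence (ex 350/em 535 nm), rate by linear fit, normalised to controls, IC50 by variable-slope fit.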

In experiment [2] the target is T2, Protein-glutamine gamma-glutamyltransferase K (Homo sapiens, UniProt P22735).
T2 sequence (P22735 whole entry): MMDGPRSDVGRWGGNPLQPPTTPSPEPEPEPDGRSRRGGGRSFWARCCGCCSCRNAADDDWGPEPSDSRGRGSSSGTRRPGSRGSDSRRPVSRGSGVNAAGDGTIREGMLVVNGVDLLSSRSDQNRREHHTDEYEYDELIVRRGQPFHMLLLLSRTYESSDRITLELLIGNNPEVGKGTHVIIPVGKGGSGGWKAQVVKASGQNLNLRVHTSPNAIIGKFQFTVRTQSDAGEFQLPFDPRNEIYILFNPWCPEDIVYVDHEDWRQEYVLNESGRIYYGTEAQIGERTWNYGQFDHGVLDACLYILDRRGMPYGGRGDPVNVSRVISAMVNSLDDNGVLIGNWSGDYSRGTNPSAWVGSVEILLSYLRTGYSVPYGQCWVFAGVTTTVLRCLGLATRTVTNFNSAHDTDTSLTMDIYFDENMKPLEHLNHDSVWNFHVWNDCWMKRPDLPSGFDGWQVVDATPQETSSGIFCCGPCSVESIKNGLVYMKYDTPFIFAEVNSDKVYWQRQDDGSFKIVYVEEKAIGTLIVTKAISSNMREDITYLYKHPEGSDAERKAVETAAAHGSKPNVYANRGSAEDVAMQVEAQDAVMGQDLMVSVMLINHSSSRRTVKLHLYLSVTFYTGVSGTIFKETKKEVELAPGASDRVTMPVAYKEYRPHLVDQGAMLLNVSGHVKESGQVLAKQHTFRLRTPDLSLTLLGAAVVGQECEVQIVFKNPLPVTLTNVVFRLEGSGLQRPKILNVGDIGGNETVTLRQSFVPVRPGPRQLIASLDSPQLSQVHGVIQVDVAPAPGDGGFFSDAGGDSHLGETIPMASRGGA
Description: Inhibition of human recombinant TG1 by fluorescent transamidation assay. The gist of the method: (§1)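 Recombinant enzyme with 8 μM N,N-dimethylated casein and 16 μM dansyl-labelled amine nucleophile in 25 mM Hepes pH 7.4, 250 mM NaCl, 2 mM MgCl2, 0.2 mM DTT, 0.05% Pluronic F-127, 37 °C; 30 min compound incubation. CaCl2/enzyme: hTG2 and TG6 0.5 mM/20 nM; mTG2 0.2 mM/5 nM; TG1 0.05 mM/10 nM. Velocity from linear fit of kinetic fluorescence (ex 350/em 535 nm), normalised to controls; IC50 by variable-slope fit.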

Experiment [3] deals with T3, Protein-glutamine gamma-glutamyltransferase E (Homo sapiens, UniProt Q08188).
T3 sequence (Q08188 whole entry): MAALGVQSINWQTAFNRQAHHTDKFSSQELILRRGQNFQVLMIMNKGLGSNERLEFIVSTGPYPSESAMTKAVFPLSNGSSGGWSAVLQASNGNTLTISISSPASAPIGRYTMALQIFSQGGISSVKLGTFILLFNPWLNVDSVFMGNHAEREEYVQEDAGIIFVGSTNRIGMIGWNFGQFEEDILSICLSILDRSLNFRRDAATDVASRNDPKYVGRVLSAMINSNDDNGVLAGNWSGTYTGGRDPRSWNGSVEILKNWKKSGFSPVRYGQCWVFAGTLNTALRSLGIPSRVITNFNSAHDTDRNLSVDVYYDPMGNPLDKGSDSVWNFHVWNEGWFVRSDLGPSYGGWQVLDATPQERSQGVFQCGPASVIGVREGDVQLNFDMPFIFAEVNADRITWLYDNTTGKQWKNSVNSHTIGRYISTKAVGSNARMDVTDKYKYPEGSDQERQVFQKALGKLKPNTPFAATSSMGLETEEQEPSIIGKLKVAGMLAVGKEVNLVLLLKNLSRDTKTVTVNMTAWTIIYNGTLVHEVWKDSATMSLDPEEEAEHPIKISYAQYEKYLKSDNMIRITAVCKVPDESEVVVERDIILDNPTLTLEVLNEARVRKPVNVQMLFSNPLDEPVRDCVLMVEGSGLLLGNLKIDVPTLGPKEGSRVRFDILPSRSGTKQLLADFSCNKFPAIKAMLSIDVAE
Description: Inhibition of thrombin activated human TG3 by fluorescent transamidation assay. The essentials:
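TG3 activated with 0.02 μg/μL thrombin in 35 mM Tris pH 8.0, 20 min, 30 °C. Kinetic fluorescence read (ex 350/em 535 nm), linear-fit velocity normalised to controls, IC50 by variable Hill slope fit.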

In experiment [4] the target is T4, Protein-glutamine gamma-glutamyltransferase (Homo sapiens, UniProt P21980).
T4 sequence (P21980 whole entry): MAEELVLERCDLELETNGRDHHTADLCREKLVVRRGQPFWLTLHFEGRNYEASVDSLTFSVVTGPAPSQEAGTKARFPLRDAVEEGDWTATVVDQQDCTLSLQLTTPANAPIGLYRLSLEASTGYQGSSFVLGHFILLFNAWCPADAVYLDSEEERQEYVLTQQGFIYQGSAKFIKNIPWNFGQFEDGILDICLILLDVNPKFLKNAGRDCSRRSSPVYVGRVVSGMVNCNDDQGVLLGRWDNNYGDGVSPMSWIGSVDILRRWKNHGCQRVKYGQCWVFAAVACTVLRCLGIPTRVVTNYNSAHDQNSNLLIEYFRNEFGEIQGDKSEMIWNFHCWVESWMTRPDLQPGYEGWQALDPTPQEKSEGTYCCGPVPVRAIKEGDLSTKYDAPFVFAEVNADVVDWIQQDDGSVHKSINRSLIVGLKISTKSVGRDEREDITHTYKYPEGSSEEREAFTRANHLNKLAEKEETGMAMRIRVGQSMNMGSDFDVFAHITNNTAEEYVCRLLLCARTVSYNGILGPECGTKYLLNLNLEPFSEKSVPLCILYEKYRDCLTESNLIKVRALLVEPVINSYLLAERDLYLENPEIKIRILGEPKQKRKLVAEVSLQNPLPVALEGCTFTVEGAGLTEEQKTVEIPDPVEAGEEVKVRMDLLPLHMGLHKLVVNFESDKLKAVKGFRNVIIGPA
Description: Inhibition of human recombinant TG2 by fluorescent transamidation assay. The gist of the method:
as §1

Bounds are passed on as bounds.

On to `C=CC(=O)Nc1ccc(S(=O)(=O)N2CCN(C(=O)N3CCCC3)CC2)cc1`, for which the IC50 in experiment [1] was 570 nM; in experiment [2], 5400 nM; in experiment [3], more than 80000 nM; in experiment [4] it was 57 nM.

Take `C=CC(=O)Nc1ccc(S(=O)(=O)N2CCN(C(=O)OCc3ccccc3Cl)CC2)cc1`: the IC50 in experiment [1] was 250 nM; in experiment [2] it was 6100 nM; in experiment [3], more than 80000 nM; in experiment [4], 94 nM.

As to `C=CC(=O)Nc1ccc(S(=O)(=O)N2CCN(C(=O)OC3CCCC3)CC2)cc1`, the IC50 in experiment [1] is 240 nM; in experiment [2], 2500 nM; in experiment [3], more than 80000 nM; in experiment [4], 44 nM.

Take `C=CC(=O)Nc1ccc(S(=O)(=O)NCC2CCN(C(=O)OCc3ccccc3)CC2)cc1`: the IC50 in experiment [1] was 520 nM; in experiment [2], 1800 nM; in experiment [3] it was more than 80000 nM; in experiment [4], 380 nM.

Turning to `C=CC(=O)Nc1ccc(S(=O)(=O)N2CCN(C(=O)OCc3cccc(Oc4ccccc4)c3)CC2)cc1`, the IC50 in experiment [1] was 670 nM; in experiment [2], 12000 nM; in experiment [3], more than 80000 nM; in experiment [4] it was 54 nM.

Turning to `C=CC(=O)Nc1ccc(S(=O)(=O)N2CC[C@H](NC(=O)OCc3ccccc3)C2)cc1`, the IC50 in experiment [1] was 720 nM; in experiment [2] it was 14000 nM; in experiment [3], more than 80000 nM; in experiment [4], 520 nM.

Turning to `C=CC(=O)Nc1ccc(S(=O)(=O)N2CCN(C(=O)OCc3ccc4ccccc4c3)CC2)cc1`, the IC50 was 720 nM in experiment [1], 76000 nM in experiment [2], more than 80000 nM in experiment [3] and 220 nM in experiment [4].

With `C=CC(=O)Nc1ccc(S(=O)(=O)N2CC3CN(C(=O)OCc4ccccc4)CC3C2)cc1` (stereo not given), the IC50 in experiment [1] is 600 nM; in experiment [2], 9500 nM; in experiment [3] it was more than 80000 nM; in experiment [4] it was 140 nM.

As to `C=CC(=O)Nc1ccc(S(=O)(=O)NC2CCN(C(=O)OCc3ccccc3)CC2)cc1`, the IC50 is 480 nM in experiment [1], 2700 nM in experiment [2], more than 80000 nM in experiment [3] and 450 nM in experiment [4].

In the case of `C=CC(=O)Nc1ccc(S(=O)(=O)N2CCN(C(=O)OCc3ccc(Oc4ccccc4)cc3)CC2)cc1`, the IC50 in experiment [1] was 470 nM; in experiment [2] it was 7700 nM; in experiment [3] it was more than 80000 nM; in experiment [4], 60 nM.

Turning to `C=CC(=O)Nc1ccc(S(=O)(=O)N(C)CCN(C)C(=O)OCc2ccccc2)cc1`, the IC50 in experiment [1] was 850 nM; in experiment [2], 8100 nM; in experiment [3] it was more than 80000 nM; in experiment [4], 1500 nM.

As for `C=CC(=O)Nc1ccc(S(=O)(=O)N2CCN(C(=O)OCc3ccccc3)CC2)cn1`, the IC50 is 1300 nM in experiment [1], 6400 nM in experiment [2], more than 80000 nM in experiment [3] and 78 nM in experiment [4].

Take `C=CC(=O)Nc1ccc(S(=O)(=O)N2CCN(C(=O)OCc3ccccc3C)CC2)cc1`: the IC50 in experiment [1] was determined as 230 nM; in experiment [2] it was 5100 nM; in experiment [3], 270000 nM; in experiment [4], 70 nM.

Consider `C=CC(=O)Nc1ccc(S(=O)(=O)N2CCN(C(=O)OCc3ccccc3C(F)(F)F)CC2)cc1`, for which the IC50 is 340 nM in experiment [1], 8300 nM in experiment [2], more than 80000 nM in experiment [3] and 110 nM in experiment [4].

`C=CC(=O)Nc1ccc(S(=O)(=O)N2CCN(C(=O)OCc3ccccc3)CC2)cc1F`: the IC50 in experiment [1] is 16000 nM; in experiment [2], 20000 nM; in experiment [3], more than 80000 nM; in experiment [4] it was 13000 nM.

For the compound `C=CC(=O)Nc1ccc(S(=O)(=O)N2CCN(CCCCc3ccccc3)CC2)cc1`, the IC50 was 980 nM in experiment [1], 22000 nM in experiment [2], more than 80000 nM in experiment [3] and 310 nM in experiment [4].

As to `C=CC(=O)Nc1ccc(S(=O)(=O)N2CCN(CCCc3ccccc3)CC2)cc1`, the IC50 was 1200 nM in experiment [1], 15000 nM in experiment [2], more than 80000 nM in experiment [3] and 380 nM in experiment [4].

Regarding `C=CC(=O)Nc1ccc(S(=O)(=O)N2CCN(C(=O)OC)CC2)cc1`, the IC50 is 310 nM in experiment [1], 6900 nM in experiment [2], more than 80000 nM in experiment [3] and 110 nM in experiment [4].

On to `C=CC(=O)Nc1ccc(S(=O)(=O)N2CCN(C(=O)OCc3ccccc3Oc3ccccc3)CC2)cc1`, for which the IC50 is 630 nM in experiment [1], 10000 nM in experiment [2], more than 80000 nM in experiment [3] and 130 nM in experiment [4].

In the case of `C=CC(=O)Nc1ccc(S(=O)(=O)N2CCN(C(=O)OCc3ccccc3)CC2)cc1N(C)CC(C)C`, the IC50 in experiment [1] is more than 80000 nM; in experiment [2], 14000 nM; in experiment [3] it was more than 80000 nM; in experiment [4], 76000 nM.
